Reference: publication PMC11413667 (Acta Pharmaceutica Sinica. B, 2024)

Legend:
[1] = test system: 4T1 cells; assay: MTT cytotoxicity; type: cell-based, mouse; conditions: increasing dosage, n = 4
Procedure, shortened: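 4T1 cells, cultured in DMEM with 10% FBS and 1% pen-strep at 37 °C, 5% CO2, were seeded overnight until adherent. They were then exposed to a concentration series of test compound. Light groups received 638 nm, 29.8 mW/cm2 for 12 min. Viability was measured by standard MTT relative to untreated cells, n = 4, mean ± SD.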

[2] = test system: 4T1 cells; assay: Annexin V-FITC/PI flow cytometry; type: cell-based, mouse; conditions: upon light
Procedure, shortened: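 Mouse 4T1 cells, grown in DMEM with 10% FBS and 1% pen-strep at 37 °C, 5% CO2, were exposed to test compound at one fixed concentration for 6 h in the dark. Cells were then irradiated (638 nm, 29.8 mW/cm2, 15 min) or left unirradiated, and stained with Annexin V-FITC and PI for 15 min. Apoptotic and necrotic fractions were read by flow cytometry.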

[3] = test system: 4T1 tumor; conditions: i.v., PT 20 mg/kg, PTI 25 mg/kg, 0.5-12 h

## O=C1[C@H](Cc2ccc(O)cc2)N2C(=O)CCN(C(=O)NCc3ccccc3)[C@H]2CN1Cc1cccc2ccccc12 [ICG-001]
[1]
  Cytotoxicity (MTT), ICG-001 alone: could hardly retard the cell expansion

## Palmitic-K(PpIX)-HAIYPRH [PT]
[2]
  Cells in apoptosis or necrosis state: less than a quarter
[3]
  Tumor accumulation (fluorescence imaging): weaker tumor accumulation than PTI
